As a reminder, the EC50 is the concentration that produces a half-maximal response. Low values mean higher potency in that assay, high ones lower potency in that assay. As a reminder, the CC50 is the concentration at which the toxic effect on the cells reaches its halfway point. Read a low CC50 as greater toxicity to the cells. The IC50 is the concentration at which inhibition is half-maximal. High values mean weaker potency in that assay, low ones greater potency in that assay. The term bioavailability denotes dose-corrected exposure relative to a reference, in per cent. A higher bioavailability goes with much systemic uptake. Broadly, the logP is a log measure of how a compound divides between an organic and an aqueous phase. High values mean a more lipophilic compound, low ones a more hydrophilic compound. The term half-life denotes how long it takes for the measured level to halve.

For data set [1], the system named is Human immunodeficiency virus 1. Briefly: Antiviral activity against luciferase-bearing envelope-defective HIV-1 NL4-3 pseudotype virus infected in human MT4 cells co-infected with HIV1 HXBc2 envelope by single cycle infection assay. The format is functional, organism-based. The conditions noted are these: Human immunodeficiency virus 1, NL4-3, MT4. The method, boiled down: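 Single-cycle infection of MT-4 cells with a luciferase-bearing env-defective NL-4.3 virus pseudotyped with HIV-1 env (HXBc2), read by luciferase. EC50 is the mean of at least three experiments.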

Data set [2] is described as follows: Cytotoxicity against human MT4 cells. The format is cell-based. The method, boiled down:
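Cytotoxicity measured in MT-4 cells in parallel with the 7-day multi-cycle antiviral assay. CC50 is the mean of at least three experiments.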

The nature of data set [3]: Inhibition of HIV integrase strand transfer activity. Further details: species or system Human immunodeficiency virus. The method, boiled down:
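Strand-transfer assay on purified integrase using 3'-processed oligonucleotides. % inhibition = [1 − (sample counts/mean positive control)] × 100, plotted against log molar concentration. IC50 is taken from a sigmoidal dose-response fit with variable slope and is the mean of at least three experiments.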

Data set [4] can be described thus: Oral bioavailability in Sprague-Dawley rat at 50 mg/kg after 24 hrs by LC/MS/MS analysis. The format is ADME, organism-based. The conditions noted are these: in vivo. The method, boiled down:
(§1)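 Female Sprague-Dawley rats randomly assigned to two groups: 13 rats dosed 5 mg/kg intravenously, 8 rats dosed 50 mg/kg orally. Blood collected at 7 time points after dosing. Bioavailability taken over 24 h.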

Data set [5] is described as follows: Plasma concentration in rat at 50 mg/kg after 18 hrs. In kind it is ADME, organism-based. The essentials:
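Female Sprague-Dawley rats (8) given 50 mg/kg orally, with blood collected at 7 time points after dosing.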

The subject of the next data set is Salmonella typhimurium. Briefly: Mutagenicity in Salmonella typhimurium by Ames test. In kind it is toxicity, organism-based. The conditions noted are these: salmonella enterica subsp. enterica serovar typhimurium.
Data set [6] can be described thus: Plasma protein binding in rat by Rapid Equilibrium Dialysis method. In kind it is ADME, cell-free. The conditions noted are these: read-out: PPB (converted). The essentials:
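Protein binding measured by rapid equilibrium dialysis.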

In data set [7] the test system is Human immunodeficiency virus 1. Briefly: Antiviral activity against luciferase-bearing envelope-defective HIV-1 NL4-3 pseudotype virus infected in human MT4 cells co-infected with HIV1 HXBc2 envelope after 7 days by multi-cycle assay. The conditions noted are these: Human immunodeficiency virus 1, NL4-3, MT4, 168 h. In kind it is functional, organism-based. The essentials:
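Multi-cycle antiviral assay run for 7 days in MT-4 cells, in parallel with the cytotoxicity assay. EC50 is the mean of at least three experiments.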

In data set [8] the target is Human immunodeficiency virus type 1 integrase (Human immunodeficiency virus 1, UniProt Q7ZJM1, N155H). Briefly: Inhibition of HIV integrase N155H mutant.
Human immunodeficiency virus type 1 integrase, sequence (Q7ZJM1 entry or part of it N155H): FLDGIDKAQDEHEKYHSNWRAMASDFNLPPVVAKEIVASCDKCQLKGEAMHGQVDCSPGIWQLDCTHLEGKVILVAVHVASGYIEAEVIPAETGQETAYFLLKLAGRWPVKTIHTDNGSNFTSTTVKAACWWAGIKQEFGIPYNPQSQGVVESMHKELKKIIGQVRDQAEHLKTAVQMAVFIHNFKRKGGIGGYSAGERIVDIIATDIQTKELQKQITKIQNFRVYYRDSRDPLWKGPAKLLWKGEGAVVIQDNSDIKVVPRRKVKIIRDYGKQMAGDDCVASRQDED
For data set [9], the system named is Human immunodeficiency virus. Briefly: Ratio of EC50 for HIV integrase assessed as accumulation of 2-LTR to IC50 for HIV integrase strand transfer activity.
A short description of data set [10]: Therapeutic index, ratio of CC50 for human MT4 cells to EC50 for luciferase-bearing envelope-defective HIV-1 NL4-3 pseudotype virus infected in human MT4 cells co-infected with HIV1 HXBc2 envelope. The format is cell-based. The conditions noted are these: read-out: Ratio CC50/EC50.
Data set [11] has as its target RNA-directed RNA polymerase (Hepacivirus hominis, UniProt O39930). Briefly: Inhibition of HCV RNA polymerase.
A short description of data set [12]: Lipophilicity Log P of the compound. In kind it is physicochemical. The conditions noted are these: octanol/water.
Data set [13] in a line: Inhibition of […] reverse transcriptase.
A short description of data set [14]: Half life in Sprague-Dawley rat at 5 mg/kg, iv and 50 mg/kg, po by LC/MS/MS analysis. The format is ADME, organism-based. The conditions noted are these: in vivo. The method, boiled down:
as §1

Data set [15] deals with Human immunodeficiency virus. Briefly: Ratio of EC90 for HIV integrase assessed as accumulation of 2-LTR to IC50 for HIV integrase strand transfer activity.

RNA-directed RNA polymerase, sequence (O39930 whole entry): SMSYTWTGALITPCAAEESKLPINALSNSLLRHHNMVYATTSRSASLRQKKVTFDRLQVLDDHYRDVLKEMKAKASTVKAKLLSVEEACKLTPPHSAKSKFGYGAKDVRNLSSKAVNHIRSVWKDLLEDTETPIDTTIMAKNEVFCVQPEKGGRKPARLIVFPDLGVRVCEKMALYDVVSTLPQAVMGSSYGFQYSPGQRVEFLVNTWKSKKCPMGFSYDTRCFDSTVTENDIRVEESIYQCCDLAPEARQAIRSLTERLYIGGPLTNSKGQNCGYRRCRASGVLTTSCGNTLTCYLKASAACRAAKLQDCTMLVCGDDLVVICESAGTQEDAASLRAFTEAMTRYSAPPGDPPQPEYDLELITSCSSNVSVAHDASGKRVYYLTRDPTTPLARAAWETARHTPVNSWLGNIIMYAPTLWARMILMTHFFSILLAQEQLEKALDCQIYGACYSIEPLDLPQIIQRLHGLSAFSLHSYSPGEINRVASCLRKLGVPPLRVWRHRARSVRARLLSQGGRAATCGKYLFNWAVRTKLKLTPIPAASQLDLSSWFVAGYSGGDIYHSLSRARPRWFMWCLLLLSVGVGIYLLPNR

`O=C(Cc1ccc(Cl)c(Cl)c1)Nc1cnc(C(=O)NO)c(O)c1CO`: a half-maximal response in data set [1] (EC50) required 0.04 µM. In [2], this compound showed a CC50 of 50 µM.
`O=C(Cc1ccc2c(c1)OCO2)Nc1cnc(C(=O)NO)c(O)c1CO` showed an EC50 in data set [1] of 1.86 µM. This compound showed a CC50 in data set [2] of 50 µM.
As to `O=C(NO)c1ncc(COCc2ccc(F)cc2)c(CO)c1O`, in [3], the IC50 was 0.08 µM. It took 0.015 µM to reach a half-maximal effect in [1] (EC50). Further, the CC50 in [2] stood at 11 µM.
The like results for `O=C(NO)c1ncc(/C=C/c2ccc(F)cc2)c(CO)c1O` were, in that order, > 100 µM, > 10 µM and 50 µM.
Compound `O=C(NO)c1ncc(CS(=O)(=O)Cc2ccc(F)cc2)c(CO)c1O` came in with a half-maximal inhibitory concentration (IC50) in [3] of 2.3 µM. In data set [1], this compound returned an EC50 of 4.35 µM. Besides, in [2], the CC50 is 16 µM.
The like results for `O=C(NO)c1ncc(COc2ccc(F)cc2)c(CO)c1O` were, in that order, 0.041 µM, 0.007 µM and 27 µM.
The like results for `O=C(NO)c1ncc(CNCc2ccc(F)cc2)c(CO)c1O` were, in that order, 0.55 µM, 0.695 µM and 20 µM.
`COc1ccc(CC(=O)Nc2cnc(C(=O)NO)c(O)c2CO)cc1` gave a half-maximal effective concentration (EC50) in data set [1] of 1.5 µM. Besides, in data set [2], the half-maximal cytotoxic concentration (CC50) amounted to 25 µM.
The like results for `O=C(CC1CCCCC1)Nc1cnc(C(=O)NO)c(O)c1CO` were, in that order, 11 µM and 50 µM.
`O=C(NO)c1ncc(CCCc2ccc(F)cc2)c(CO)c1O` yielded a half-maximal inhibitory concentration (IC50) in data set [3] of 0.55 µM. Besides, the response in data set [1] was half-maximal at 0.5 µM (EC50). The compound further came in with a CC50 in data set [2] of 2 µM.
With `O=C(Cc1ccc(F)c(F)c1)Nc1cnc(C(=O)NO)c(O)c1CO`, the response in data set [1] was half-maximal at 0.1 µM (EC50). Also, the CC50 in data set [2] turned out to be 51 µM.
`O=C(NO)c1ncc(CSc2ccc(F)cc2)c(CO)c1O`: in data set [3], 0.25 µM corresponded to half-maximal inhibition (IC50).
`O=C(NO)c1ncc(CCc2ccc(F)cc2)c(CO)c1O` displayed an IC50 in data set [3] of 0.327 µM. The same compound gave an EC50 in [1] of 0.076 µM. In addition, the CC50 in data set [2] was determined as 21 µM.
In the case of `Cc1ccc(CC(=O)Nc2cnc(C(=O)NO)c(O)c2CO)cc1`, in data set [1], a half-maximal response (EC50) required 4.5 µM. In data set [2], this compound showed a CC50 of 32 µM.
As for `O=C(NCCc1ccc(F)cc1)c1cnc(C(=O)NO)c(O)c1CO`, it took 2.3 µM to reach half-maximal inhibition in data set [3] (IC50). In [1], a half-maximal effect (EC50) was put at 2 µM. The compound further displayed a CC50 in data set [2] of 23 µM.
The like results for `O=C(Nc1ccc(F)cc1)c1cnc(C(=O)NO)c(O)c1CO` were, in that order, 0.328 µM, 0.04 µM and 50 µM.
The like results for `O=C(NO)c1ncc(CS(=O)(=O)c2ccc(F)cc2)c(CO)c1O` were, in that order, 10 µM, 9.3 µM and 50 µM.
The compound `O=C(Cc1ccc(F)c(Cl)c1)Nc1cnc(C(=O)NO)c(O)c1CO` returned a bioavailability in data set [4] of 25%. For the same compound, in [5], the concentration at 18 h is > 0.025 µM. For the same compound, the Activity entry in the data set on Salmonella typhimurium is listed as “Non-toxic”. Also, in data set [6], the fraction unbound was 0.11. Also, the EC50 in data set [7] was 0.128 µM; in [8] it was > 0.3 µM; in data set [1], 0.025 µM; in data set [11] it was > 50 µM; in [13], > 50 µM. The compound further registered an IC50 in data set [3] of 0.029 µM. Also, the Ratio in [9] amounted to 7; in [15], 10. The selectivity ratio in data set [10] is > 1000. Moreover, in [12], the log partition coefficient (logP) worked out at 0.6. The compound further gave a half-life in [14] of 43.8 min. Moreover, the midpoint of cytotoxicity in [2], the CC50, lay at 22 µM.
In data set [1], `O=C(Cc1cc(F)cc(F)c1)Nc1cnc(C(=O)NO)c(O)c1CO` had an EC50 of 0.4 µM. The compound further had a CC50 in [2] of 31 µM.
On to `O=C(Nc1cnc(C(=O)NO)c(O)c1CO)c1ccc(F)cc1`, for which the IC50 in data set [3] is 0.3 µM. The EC50 in data set [1] came to 6.3 µM. This compound showed a CC50 in [2] of 50 µM.
The like results for `O=C(NO)c1ncc(CNc2ccc(F)cc2)c(CO)c1O` were, in that order, 0.025 µM, 0.02 µM and 50 µM.
`O=C(Cc1ccccc1)Nc1cnc(C(=O)NO)c(O)c1CO` gave an EC50 in [1] of 0.1 µM. Further, the half-maximal cytotoxic concentration (CC50) in data set [2] is 54 µM.
